From ChEMBL document CHEMBL2057186, “Application of the bicyclo[1.1.1]pentane motif as a nonclassical phenyl ring bioisostere in the design of a potent and orally active γ-secretase inhibitor” (J Med Chem, 2012)
≈ marks a conversion by molar mass, not a printed value.

Key:
[1] = Apparent permeability from apical to basal side of dog RRCK cells; format: ADME, cell-based, Canis lupus familiaris, MDCKII-LE; details: for Papp A→B: MDCK
Procedure, shortened: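 Absorptive (A to B) permeability was measured in RRCK cells, a Madin–Darby canine kidney subline isolated for low transporter activity. It estimates intrinsic passive permeability.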

Gamma-secretase = experiment: Inhibition of gamma secretase-mediated amyloid beta42 production in human H4 cells expressing human wild-type APP
[2] = Kinetic solubility of the solubility of the compound at pH 6.5; format: physicochemical; details: buffer, read-out: Kinetic_solubility
Procedure, shortened: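 Kinetic solubility was measured in aqueous buffer at pH 6.5.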

Homo sapiens = species on record: Homo sapiens; experiment: Selectivity for human gamma-seretase over notch signalling protein
P-gp = experiment: Efflux ratio of apparent permeability from basal to apical side to apical to basal side of MDCK cells expressing human P-gp; format: ADME, cell-based, Canis lupus familiaris; details: dog, MDCK-MDR1
Procedure, shortened: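 Monolayers were MDCK cells transfected with the human P-glycoprotein (MDR1) gene. Permeability was measured basolateral-to-apical and apical-to-basolateral, and the BA/AB ratio was reported.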

| Papp A→B [1] [×10⁻⁶ cm/s] | IC50 (Gamma-secretase) [nM] | solubility kinetic [2] [µM] | Selectivity Index (Homo sapiens) | efflux ratio (P-gp) | Papp ([1]; mdckii-le) [×10⁻⁶ cm/s] | SMILES |
| --- | --- | --- | --- | --- | --- | --- |
| 29.9 | 9.6 |  |  |  |  | N#CC1(CN([C@H](CCC(F)(F)F)C(N)=O)S(=O)(=O)c2ccc(Cl)cc2)CC1 |
| 27.6 | 87.1 |  |  |  |  | N#CCCCN([C@H](CCC(F)(F)F)C(N)=O)S(=O)(=O)c1ccc(Cl)cc1 |
| 10.2 | 22.5 |  |  |  |  | N#CCCN([C@H](CCC(F)(F)F)C(N)=O)S(=O)(=O)c1ccc(Cl)cc1 |
| 9.94 | 14.7 |  |  |  |  | N#C[C@@H]1C[C@H]1CN([C@H](CCC(F)(F)F)C(N)=O)S(=O)(=O)c1ccc(Cl)cc1 |
| 19.7 | 1.04 | 44.5 (≈ 20.5 µg/mL) | 570 | 2.05 |  | N#Cc1ccc(CN([C@H](CCC(F)(F)F)C(N)=O)S(=O)(=O)c2ccc(Cl)cc2)cc1 |
| 29.6 | 24.4 |  |  |  |  | NC(=O)[C@@H](CCC(F)(F)F)N(CCc1ncon1)S(=O)(=O)c1ccc(Cl)cc1 |
|  | 4.11 |  |  |  | 14.6 | N#C[C@H]1CC[C@H](CN([C@H](CCC(F)(F)F)C(N)=O)S(=O)(=O)c2ccc(Cl)cc2)CC1 (stereo in doubt; 20) |
| 21.5 | 6.92 |  |  |  |  | N#C[C@H]1C[C@@H]1CN([C@H](CCC(F)(F)F)C(N)=O)S(=O)(=O)c1ccc(Cl)cc1 |
| 30.2 | 0.99 | 272 (≈ 122 µg/mL) | 467 | 2.04 |  | N#CC12CC(CN([C@H](CCC(F)(F)F)C(N)=O)S(=O)(=O)c3ccc(Cl)cc3)(C1)C2 |
| 18.7 | 1.77 | 6.8 (≈ 3.25 µg/mL) |  | 1.71 |  | N#Cc1ccc(CN([C@H](CCC(F)(F)F)C(N)=O)S(=O)(=O)c2ccc(Cl)cc2)c(F)c1 |
